# Measurements as given in ChEMBL document CHEMBL5058577, “EUbOPEN Chemogenomics Library 2 (Multiplex)” (2022).
# System: U2OS
# Assay: Multiplex assay against U2OS
# Format: toxicity, cell-based
# Conditions: human
# In short: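 At seeding, live cells were stained with Hoechst33342, BioTracker Green Microtubule Cytoskeleton Dye, MitoTracker Red and Annexin V Alexa Fluor 680. After compound addition they were imaged on a CQ1 microscope at 37°C and 5% CO2, and CellPathfinder machine-learning gating sorted them into Hoechst high-intensity objects or normal cells, with normal cells further split into healthy, pyknosed or fragmented nuclei and pyknosed cells into mitotic or apoptotic. Tubulin, mitochondrial-mass and membrane-permeability phenotypes are given as per cents of cells with healthy nuclei.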
# [1] = 12 h, 1 µM, compound concentration 1 uM, replicate 1
# [2] = 12 h, 1 µM, compound concentration 1 uM, replicate 2
# [3] = 12 h, 10 µM, compound concentration 10 uM, replicate 1
# [4] = 12 h, 10 µM, compound concentration 10 uM, replicate 2
# [5] = 24 h, 1 µM, compound concentration 1 uM, replicate 1
# [6] = 24 h, 1 µM, compound concentration 1 uM, replicate 2
# [7] = 24 h, 10 µM, compound concentration 10 uM, replicate 1
# [8] = 24 h, 10 µM, compound concentration 10 uM, replicate 2
# [9] = 48 h, 1 µM, compound concentration 1 uM, replicate 1
# [10] = 48 h, 1 µM, compound concentration 1 uM, replicate 2
# [11] = 48 h, 10 µM, compound concentration 10 uM, replicate 1
# [12] = 48 h, 10 µM, compound concentration 10 uM, replicate 2
compound,measurement,setting,value
CCCOc1ccc2[nH]cc(C3=CCNCC3)c2n1.Cl,Population Apoptotic (%),[1],80%
same,Population Fragmented Nuclei (%),[1],31%
same,Population Healthy Nuclei (%),[1],58%
same,Population Hoechst High Intensity Objects (%),[1],2%
same,Population Membrane Permeable-Phenotype (%),[1],2%
same,Population Mitochondria Different-Phenotype (%),[1],1%
same,Population Mitotic Cells (%),[1],19%
same,Population Normal (%),[1],97%
same,Population Pyknosed Nuclei (%),[1],9%
same,Population Tubulin-Different-Phenotype (%),[1],1%
same,Total Cell Count,[1],218
same,Population Apoptotic (%),[2],87%
same,Population Fragmented Nuclei (%),[2],13%
same,Population Healthy Nuclei (%),[2],78%
same,Population Hoechst High Intensity Objects (%),[2],1%
same,Population Membrane Permeable-Phenotype (%),[2],11%
same,Population Mitochondria Different-Phenotype (%),[2],7%
same,Population Mitotic Cells (%),[2],12%
same,Population Normal (%),[2],98%
same,Population Pyknosed Nuclei (%),[2],8%
same,Population Tubulin-Different-Phenotype (%),[2],5%
same,Total Cell Count,[2],98
same,Population Apoptotic (%),[3],86%
same,Population Fragmented Nuclei (%),[3],24%
same,Population Healthy Nuclei (%),[3],66%
same,Population Hoechst High Intensity Objects (%),[3],4%
same,Population Membrane Permeable-Phenotype (%),[3],6%
same,Population Mitochondria Different-Phenotype (%),[3],5%
same,Population Mitotic Cells (%),[3],13%
same,Population Normal (%),[3],96%
same,Population Pyknosed Nuclei (%),[3],8%
same,Population Tubulin-Different-Phenotype (%),[3],3%
same,Total Cell Count,[3],275
same,Population Apoptotic (%),[4],60%
same,Population Fragmented Nuclei (%),[4],17%
same,Population Healthy Nuclei (%),[4],74%
same,Population Hoechst High Intensity Objects (%),[4],0%
same,Population Membrane Permeable-Phenotype (%),[4],12%
same,Population Mitotic Cells (%),[4],40%
same,Population Normal (%),[4],100%
same,Population Pyknosed Nuclei (%),[4],7%
same,Population Tubulin-Different-Phenotype (%),[4],6%
same,Total Cell Count,[4],134
same,Population Apoptotic (%),[5],70%
same,Population Fragmented Nuclei (%),[5],27%
same,Population Healthy Nuclei (%),[5],61%
same,Population Hoechst High Intensity Objects (%),[5],1%
same,Population Membrane Permeable-Phenotype (%),[5],6%
same,Population Mitochondria Different-Phenotype (%),[5],1%
same,Population Mitotic Cells (%),[5],29%
same,Population Normal (%),[5],98%
same,Population Pyknosed Nuclei (%),[5],10%
same,Population Tubulin-Different-Phenotype (%),[5],3%
same,Total Cell Count,[5],252
same,Population Apoptotic (%),[6],90%
same,Population Fragmented Nuclei (%),[6],18%
same,Population Healthy Nuclei (%),[6],73%
same,Population Hoechst High Intensity Objects (%),[6],2%
same,Population Membrane Permeable-Phenotype (%),[6],3%
same,Population Mitochondria Different-Phenotype (%),[6],3%
same,Population Mitotic Cells (%),[6],9%
same,Population Normal (%),[6],97%
same,Population Pyknosed Nuclei (%),[6],8%
same,Population Tubulin-Different-Phenotype (%),[6],2%
same,Total Cell Count,[6],138
same,Population Apoptotic (%),[7],92%
same,Population Fragmented Nuclei (%),[7],25%
same,Population Healthy Nuclei (%),[7],66%
same,Population Hoechst High Intensity Objects (%),[7],3%
same,Population Membrane Permeable-Phenotype (%),[7],5%
same,Population Mitochondria Different-Phenotype (%),[7],3%
same,Population Mitotic Cells (%),[7],7%
same,Population Normal (%),[7],96%
same,Population Pyknosed Nuclei (%),[7],8%
same,Population Tubulin-Different-Phenotype (%),[7],3%
same,Total Cell Count,[7],323
same,Population Apoptotic (%),[8],72%
same,Population Fragmented Nuclei (%),[8],14%
same,Population Healthy Nuclei (%),[8],78%
same,Population Hoechst High Intensity Objects (%),[8],0%
same,Population Membrane Permeable-Phenotype (%),[8],11%
same,Population Mitochondria Different-Phenotype (%),[8],2%
same,Population Mitotic Cells (%),[8],27%
same,Population Normal (%),[8],99%
same,Population Pyknosed Nuclei (%),[8],6%
same,Population Tubulin-Different-Phenotype (%),[8],4%
same,Total Cell Count,[8],162
same,Population Apoptotic (%),[9],91%
same,Population Fragmented Nuclei (%),[9],19%
same,Population Healthy Nuclei (%),[9],69%
same,Population Hoechst High Intensity Objects (%),[9],2%
same,Population Membrane Permeable-Phenotype (%),[9],5%
same,Population Mitochondria Different-Phenotype (%),[9],3%
same,Population Mitotic Cells (%),[9],8%
same,Population Normal (%),[9],97%
same,Population Pyknosed Nuclei (%),[9],10%
same,Population Tubulin-Different-Phenotype (%),[9],1%
same,Total Cell Count,[9],350
same,Population Apoptotic (%),[10],75%
same,Population Healthy Nuclei (%),[10],74%
same,Population Membrane Permeable-Phenotype (%),[10],9%
same,Population Mitotic Cells (%),[10],25%
same,Population Pyknosed Nuclei (%),[10],6%
same,Population Tubulin-Different-Phenotype (%),[10],3%
same,Total Cell Count,[10],183
same,Population Apoptotic (%),[11],100%
same,Population Fragmented Nuclei (%),[11],18%
same,Population Healthy Nuclei (%),[11],75%
same,Population Hoechst High Intensity Objects (%),[11],4%
same,Population Membrane Permeable-Phenotype (%),[11],5%
same,Population Mitochondria Different-Phenotype (%),[11],2%
same,Population Mitotic Cells (%),[11],0%
same,Population Normal (%),[11],95%
same,Population Pyknosed Nuclei (%),[11],6%
same,Population Tubulin-Different-Phenotype (%),[11],3%
same,Total Cell Count,[11],423
same,Population Apoptotic (%),[12],94%
same,Population Fragmented Nuclei (%),[12],13%
same,Population Healthy Nuclei (%),[12],78%
same,Population Hoechst High Intensity Objects (%),[12],0%
same,Population Membrane Permeable-Phenotype (%),[12],6%
same,Population Mitochondria Different-Phenotype (%),[12],3%
same,Population Mitotic Cells (%),[12],5%
same,Population Normal (%),[12],99%
same,Population Pyknosed Nuclei (%),[12],7%
same,Total Cell Count,[12],243
